From ChEMBL document CHEMBL4387752, “Identification of substituted benzothiazole sulfones as potent and selective inhibitors of endothelial lipase” (Bioorg Med Chem Lett, 2019) come the findings set out here.

One may read the IC50 as the concentration that inhibits the measured activity by half. By AUC is commonly meant the area under the concentration-time curve, a measure of exposure. For orientation: Tmax means the time at which the peak concentration occurs. Broadly, the Cmax is the highest concentration seen after dosing.

Data set [1] deals with T1, Hepatic triacylglycerol lipase (Homo sapiens, UniProt P11150).
T1 sequence (P11150 whole entry): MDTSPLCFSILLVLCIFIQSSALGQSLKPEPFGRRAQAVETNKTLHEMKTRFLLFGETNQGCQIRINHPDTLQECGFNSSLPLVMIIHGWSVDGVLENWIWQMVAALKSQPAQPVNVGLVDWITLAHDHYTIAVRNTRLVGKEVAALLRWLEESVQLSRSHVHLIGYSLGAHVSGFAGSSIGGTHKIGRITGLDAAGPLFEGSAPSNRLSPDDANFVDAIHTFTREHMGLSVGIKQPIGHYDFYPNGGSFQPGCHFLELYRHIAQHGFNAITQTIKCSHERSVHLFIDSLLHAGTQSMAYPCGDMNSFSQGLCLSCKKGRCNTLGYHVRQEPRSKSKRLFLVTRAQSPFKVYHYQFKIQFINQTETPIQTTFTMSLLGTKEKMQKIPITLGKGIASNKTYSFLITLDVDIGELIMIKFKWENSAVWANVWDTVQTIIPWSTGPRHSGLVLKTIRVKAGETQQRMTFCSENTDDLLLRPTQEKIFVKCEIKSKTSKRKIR
Description: Inhibition of human hepatic lipase expressed in African green monkey COS7 cells using PED-A1 as substrate incubated for 20 mins and measured every 20 secs for 10 mins by FRET assay. The class given is cell-based. The gist of the method:
(§1)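 IC50s were calculated from mean inhibition values of duplicate determinations.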

Data set [2] deals with T2, Endothelial lipase (Homo sapiens, UniProt Q9Y5X9).
T2 sequence (Q9Y5X9 whole entry): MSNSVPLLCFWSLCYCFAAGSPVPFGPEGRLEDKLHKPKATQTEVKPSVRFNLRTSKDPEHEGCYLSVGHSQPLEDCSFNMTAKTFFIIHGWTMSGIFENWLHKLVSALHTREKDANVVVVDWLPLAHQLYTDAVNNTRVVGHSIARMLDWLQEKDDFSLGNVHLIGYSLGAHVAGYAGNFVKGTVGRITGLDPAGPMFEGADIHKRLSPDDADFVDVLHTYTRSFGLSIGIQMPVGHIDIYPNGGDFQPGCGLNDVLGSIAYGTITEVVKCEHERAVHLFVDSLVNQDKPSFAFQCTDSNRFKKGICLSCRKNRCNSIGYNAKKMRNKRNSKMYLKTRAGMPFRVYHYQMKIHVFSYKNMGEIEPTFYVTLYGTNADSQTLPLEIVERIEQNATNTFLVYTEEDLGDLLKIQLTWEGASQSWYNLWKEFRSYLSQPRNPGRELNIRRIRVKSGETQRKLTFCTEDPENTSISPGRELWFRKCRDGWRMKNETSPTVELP
Description: Inhibition of human endothelial lipase derived from human HT1080 cell conditioned media using PED-A1 as substrate incubated for 20 mins and measured every 20 secs for 10 mins by FRET assay. The essentials: as §1

The species named for data set [3] is Homo sapiens. Description: Selectivity index, ratio of IC50 for inhibition of human hepatic lipase expressed in African green monkey COS7 cells to IC50 for inhibition of human endothelial lipase derived from human HT1080 cell conditioned media. The class given is cell-based.
Data set [4] addresses T3, Endothelial lipase (Mus musculus, UniProt Q9WVG5).
T3 sequence (Q9WVG5 whole entry): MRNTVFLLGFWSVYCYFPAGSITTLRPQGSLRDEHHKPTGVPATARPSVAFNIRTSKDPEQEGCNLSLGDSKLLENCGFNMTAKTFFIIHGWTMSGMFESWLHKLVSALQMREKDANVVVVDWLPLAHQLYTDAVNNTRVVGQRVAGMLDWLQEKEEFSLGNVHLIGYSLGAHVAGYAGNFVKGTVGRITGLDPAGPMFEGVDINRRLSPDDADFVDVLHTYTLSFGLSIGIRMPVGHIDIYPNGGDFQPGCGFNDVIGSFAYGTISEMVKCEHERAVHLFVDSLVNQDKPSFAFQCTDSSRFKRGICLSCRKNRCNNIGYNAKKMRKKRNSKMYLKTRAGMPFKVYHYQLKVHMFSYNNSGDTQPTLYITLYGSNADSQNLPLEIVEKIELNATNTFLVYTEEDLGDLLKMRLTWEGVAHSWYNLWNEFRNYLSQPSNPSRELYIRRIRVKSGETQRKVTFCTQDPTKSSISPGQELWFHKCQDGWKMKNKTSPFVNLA
Description: Inhibition of mouse endothelial lipase expressed in HEK293F cells using D31-POPC-HDL as substrate incubated for 2 hrs in presence of mouse plasma by LC/MS analysis. The essentials: (§2)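 IC50 values were derived from the means of duplicate inhibition measurements.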

Data set [5] concerns the target T2, Endothelial lipase. Description: Inhibition of human endothelial lipase using D31-POPC-HDL as substrate incubated for 2 hrs in presence of human serum by LC/MS analysis. The gist of the method:
as §2

Data set [6] in a line: Plasma concentration in Balb/c mouse at 10 mg/kg, po measured after 24 hrs. It is filed as ADME, organism-based. The gist of the method: (§3)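 Oral PK in fasted male balb/c mice. Dosing vehicle was ethanol/PEG 400/water (10:60:30).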
Data set [7] can be described thus: Permeability of compound at pH 7.4 by PAMPA. The class given is ADME. The conditions noted are these: read-out: permeability. The essentials: (§4)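 Permeability was measured by parallel artificial membrane permeability assay (PAMPA) at pH 5.5 and pH 7.4. Values are reported in nm/s.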
Background: In PAMPA a lipid-coated filter parts donor from acceptor wells.

Data set [8] can be described thus: Permeability of compound at pH 5.5 by PAMPA. The class given is ADME. The conditions noted are these: read-out: permeability. The essentials:
as §4

Data set [9] in a line: Metabolic stability in Balb/c mouse liver microsomes assessed as parent compound remaining at 0.5 uM measured after 10 mins. The note with it: read-out: Stability. The class given is ADME, Microsome. The gist of the method:
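Test compound at 0.5 μM was incubated for 10 min with mouse liver microsomes. The read-out is the percentage of parent remaining.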
On the technique in general: Liver microsomes are a subcellular fraction often used to study metabolism.

A short description of data set [10]: Total AUC in Balb/c mouse at 10 mg/kg, po measured after 24 hrs. It is filed as ADME, organism-based. Details: dose 10 mg/kg, time AUCmax, route oral. The conditions noted are these: in vivo. The gist of the method:
as §3

The nature of data set [11]: Tmax in Balb/c mouse at 10 mg/kg, po. The class given is ADME, organism-based. The conditions noted are these: in vivo. The essentials:
as §3

Data set [12] can be described thus: Cmax in Balb/c mouse at 10 mg/kg, po. It is filed as ADME, organism-based. Details: dose 10 mg/kg, route oral. The note with it: in vivo. The gist of the method: as §3
A short description of data set [13]: Plasma concentration in Balb/c mouse at 10 mg/kg, po measured after 7 hrs. The class given is ADME, organism-based. The essentials: as §3

Turning to `CS(=O)(=O)C(C(=O)NCCNS(N)(=O)=O)c1nc2ccc(-c3ccccc3)cc2s1` (centres undefined), the figures for the IC50 in data set [1] and in data set [2] were 0.081 µM and 0.45 µM, respectively.
Turning to `O=C(CNC(=O)C(c1nc2ccc(-c3ccc(F)nc3)cc2s1)S(=O)(=O)Cc1ccccc1)NC1CC1` (centres undefined), in [3], the Ratio IC50 was found to be 0.3. In addition, the IC50 in data set [4] worked out at 0.094 µM; in data set [5], 0.065 µM; in data set [1] it was 0.007 µM; in data set [2] it was 0.025 µM.
`CS(=O)(=O)C(C(=O)NCCS(N)(=O)=O)c1nc2ccc(-c3ccc(C(=O)N4CCOCC4)cc3)cc2s1` (centres undefined) returned a concentration at 24 h in data set [6] of 5 nM. In addition, the Papp came to 1.3 ×10⁻⁶ cm/s in data set [7] and 1.2 ×10⁻⁶ cm/s in data set [8]. Further, the values for the IC50 in [4], in data set [1] and in [2] were 0.32 µM, 0.28 µM and 0.01 µM, respectively. Besides, the remaining at 10 min, 0.5 µM in data set [9] turned out to be 100%. The same compound registered an AUC at 24 h in data set [10] of 0.16 µM·h. Further, the time of peak concentration (Tmax) in data set [11] was determined as 2.6 h. This compound returned a Cmax in data set [12] of 36 nM. This compound also showed a concentration at 7 h in data set [13] of 8 nM.
For `CS(=O)(=O)C(C(=O)NCCS(N)(=O)=O)c1nc2ccc(-c3ccc(F)nc3)cc2s1` (centres undefined), the results for the Papp in data set [7] and in data set [8] were 7.8 ×10⁻⁶ cm/s and 1.7 ×10⁻⁶ cm/s, respectively. The values for the IC50 in [4], in data set [1] and in [2] were 0.2 µM, 4.4 µM and 0.005 µM, respectively. The remaining at 10 min, 0.5 µM in [9] was 96%. Further, the AUC at 24 h in data set [10] was 0.05 µM·h. Moreover, the Cmax in data set [12] turned out to be 30 nM. Also, the concentration at 7 h in data set [13] came out at 1 nM.
As for `CS(=O)(=O)C(C(=O)NCC(=O)NC1CC1)c1nc2ccc(-c3ccc(F)nc3)cc2s1` (centres undefined), in [3], the Ratio IC50 amounted to 2.8. Further, the Papp in data set [7] came to 38.9 ×10⁻⁶ cm/s; in data set [8], 25.2 ×10⁻⁶ cm/s. In addition, the IC50 in data set [4] worked out at 0.29 µM; in [5], 0.007 µM; in data set [1] it was 0.13 µM.
As for `CS(=O)(=O)C(C(=O)NCCS(N)(=O)=O)c1nc2ccc(-c3ccccc3)cc2s1` (centres undefined), in data set [6], the concentration at 24 h was determined as 130 nM. Moreover, the Papp in [7] came to 36.8 ×10⁻⁶ cm/s; in data set [8], 36.5 ×10⁻⁶ cm/s. Further, the figures for the IC50 in [4], in data set [1] and in data set [2] were 0.1 to 0.21 µM, 0.015 µM and 0.01 µM, respectively. Also, the remaining at 10 min, 0.5 µM in data set [9] came out at 91%. Moreover, in [10], the AUC at 24 h is 14 µM·h. For the same compound, in [11], the Tmax amounted to 0.5 h. For the same compound, the concentration in data set [12] peaked (Cmax) at 3500 nM. The concentration at 7 h in data set [13] stood at 430 nM.
`CS(=O)(=O)C(C(=O)NCCCS(N)(=O)=O)c1nc2ccc(-c3ccccc3)cc2s1` (centres undefined): the values for the IC50 in [1] and in [2] were 0.052 µM and 7.7 µM, respectively.
`O=C(CNC(=O)C(c1nc2ccc(-c3ccc(F)nc3)cc2s1)S(=O)(=O)CCC(F)(F)F)NC1CC1` (centres undefined): the Ratio IC50 in data set [3] is 2.7. Besides, the results for the IC50 in [4], in data set [5] and in [1] were 0.6 µM, 0.66 µM and 0.079 µM, respectively.
Compound `CS(=O)(=O)C(C(=O)NCCS(N)(=O)=O)c1nc2ccc(-c3cnn(CCN4CCOCC4)c3)cc2s1` (centres undefined) gave a concentration at 24 h in data set [6] of 1 nM. The IC50 in data set [4] came out at 0.19 µM; in [2], 0.01 µM. Besides, the remaining at 10 min, 0.5 µM in data set [9] was 74%. Moreover, the AUC at 24 h in data set [10] was found to be 0.1 µM·h. Also, the time to peak (Tmax) in data set [11] is 3 h. The compound also yielded a Cmax in data set [12] of 15 nM. This compound yielded a concentration at 7 h in data set [13] of 4 nM.
In data set [1], `CS(=O)(=O)C(C(=O)NCC(=O)NC1CC1)c1nc2ccc(-c3ccccc3)cc2s1` (centres undefined) registered an IC50 of 0.047 µM.
